CHO parental Ca: counter-screen: ATP calcium response change in parental CHO cells. parental CHO-K1, ATP-induced calcium, Fluo-8 fluorescence. inhibition, % at 5.6 µM. 0.63% of 330,000 active. AID 463079;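 active means inhibition above that plate's mean sample inhibition plus 3 SD, cut at about 26% in these data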;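 further: 0% = ATP-challenged DMSO wells and 100% = DMSO wells without ATP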
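Assay system: untransfected parental CHO cell line. Also added: ATP agonist challenge. Dosing: one dose, 5.6 µM nominal. Measured by: Fluo-8 fluorescence. Read-out: % inhibition. Benchmarks: ATP wells versus no-ATP DMSO wells. Repeats: no replicates.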
OXTR ag: agonists of human oxytocin receptor; 0.32% of 320,000 active; P30559; CHO-OTR cells, Fluo-8 calcium fluorescence; normalized: DMSO 0%, oxytocin 100%; AID 2435; activation, % at 3 µM;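 active means activation above the mean of all tested compounds plus 3 SD, cutoff set per screening run, cut at about 20% in these data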;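 further: peak over basal fluorescence ratio from a 100 s FLIPR kinetic read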
Target sequence (P30559 whole entry, looked up): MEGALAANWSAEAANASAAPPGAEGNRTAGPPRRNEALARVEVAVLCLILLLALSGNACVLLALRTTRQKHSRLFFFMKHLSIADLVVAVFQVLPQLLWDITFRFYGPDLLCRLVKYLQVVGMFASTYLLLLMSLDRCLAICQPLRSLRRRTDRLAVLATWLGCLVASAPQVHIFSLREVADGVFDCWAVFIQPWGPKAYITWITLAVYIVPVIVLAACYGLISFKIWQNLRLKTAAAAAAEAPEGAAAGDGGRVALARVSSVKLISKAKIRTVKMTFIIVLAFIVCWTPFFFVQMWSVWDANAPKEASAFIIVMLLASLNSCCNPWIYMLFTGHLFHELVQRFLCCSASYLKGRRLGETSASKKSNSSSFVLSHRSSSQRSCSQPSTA
V1aR counter: activates human V1a receptor in oxytocin agonist counter-screen; P37288; CHO-V1R cells, Fluo-8 calcium fluorescence, agonist mode; 0% DMSO, 100% 3 nM vasopressin; activation, % at 3 µM; 0.25% of 320,000 active; AID 2797;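 active means activation above the mean activation of all tested compounds plus 3 SD, per screening run, cut at about 20% in these data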;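 further: signal is peak over basal fluorescence ratio across a 100 second FLIPR read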
OXTR potentiate: human OXTR potentiation. CHO-OTR cells, Fluo-8 calcium fluorescence, potentiator mode; 0% = oxytocin EC15, 100% = EC100. activation, % at 3 µM. 0.061% of 320,000 active;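 active means activation above that plate's cutoff, the mean activation of tested compounds plus 3 SD, cut at about 6.6% in these data, passing the limit was not always enough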;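 further: 100% uses oxytocin at 75 nM as the full agonist control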
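Assay system: CHO cell line stably expressing human OTR. Reagent: EC15 oxytocin agonist. Dosing: single dose, 3.0 µM nominal final compound concentration. Timing: compound 6 min at room temperature before oxytocin, 100 s read. Signal: kinetic Fluo-8 calcium fluorescence. Controls: oxytocin EC15 low and EC100 high.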
OX1R antag-1: blocks the human orexin 1 receptor | O43613 | CHO/OX1R cells, Fluo-8 calcium fluorescence, orexin A | inhibition, % at 5 µM | 0.43% of 330,000 active | AID 434989;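 active means inhibition above its plate's threshold, mean inhibition of all tested compounds on the plate plus 3 SD, cut at about 37% in these data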;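 further: 0% = orexin A challenge wells and 100% = SB-334867-A antagonist wells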
OX1R antag-2: antagonists of human orexin 1 receptor (OX1R). AID 485270. O43613. OX1R-expressing cells, FRET antagonist read-out. inhibition, % at 6.6 µM. 1.8% of 330,000 active; in the data active means inhibition mostly above about 38%, no sharp cut-off; inactive means mostly below about 40%;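 further: 0% = agonist challenge alone and 100% = reference antagonist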
OXTR agonist cf: human OXTR agonism, confirmation; shares compounds with OXTR ag; CHO-OTR cells, Fluo-8 calcium fluorescence, agonist; activation, % at 3 µM; 20% of 390 active; AID 434963;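 active means mean activation above about 20% derived from the earlier single-dose screen, limit read from the data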;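 further: peak over minimum fluorescence ratio per well during a 100 second FLIPR read; 0% = DMSO alone and 100% = oxytocin high control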
V1aR counter 3x: counter-screen for oxytocin receptor agonists: V1a receptor agonists; shares compounds with OXTR ag; CHO-V1R cells, Fluo-8 calcium fluorescence, agonist; activation, % at 3 µM; 10% of 390 active; AID 434991;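 active means mean activation over triplicate exceeds the hit threshold set in the earlier primary screen, cut at about 20% in these data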;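 further: peak over basal fluorescence ratio within a 100 second read; 0% = DMSO alone and 100% = 3 nM vasopressin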
The depositor's hits bear a star; x = not tested or not shown. Shown are actives, neighbours in structure and some others; about 2.6% of the full set was active somewhere.

SMILES	CHO parental Ca	OXTR ag	V1aR counter	OXTR potentiate	OX1R antag-1	OX1R antag-2	OXTR agonist cf	V1aR counter 3x
COc1ccc(CCNC(=O)NCCc2c[nH]c3ccccc23)cc1OC	-9	1	2	-5	-5	11	x	x
COc1cccc2c1C(=O)c1c(O)c3c(c(O)c1C2=O)C[C@@](O)(C(=O)CO)C[C@@H]3O[C@H]1C[C@H](N)[C@@H](O)[C@H](C)O1	19	23*	18	-12	29	41*	11	20
Nc1nc(N)nc(-c2ccccc2O)n1	-14	0	0	-8	-7	30	x	x
CCOc1cc(CNCCO)cc(Br)c1OCc1ccc(Cl)cc1Cl	19	21*	4	-18	41*	-7	15	1
O=C(NCC(c1ccco1)N1CCOCC1)c1cccc([N+](=O)[O-])c1 (stereo not given)	-13	-1	0	-8	-9	26	x	x
O=C(NC(=S)NC(CO)c1ccccc1)c1ccc(F)cc1 (stereo not given)	-4	1	1	0	5	4	x	x
Clc1ccc2c(c1)C(N1CCNCC1)Cc1ccccc1S2 (stereo not given)	-1	29*	12	-18	-15	-2	21*	7
O=[N+]([O-])c1cc(C(F)(F)F)ccc1N1CCC(O)CC1	-12	1	3	-4	-11	12	x	x
CCc1ccc(OCCNc2cc(N3CCNC(C)C3)ccc2[N+](=O)[O-])cc1 (stereo not given)	7	18	11	-7	17	6	x	x
Cn1ncc2c(N3CCC(Cc4ccccc4)CC3)ncnc21	15	4	8	-20	-6	58*	x	x
Cc1c(O)ccc(/C(Cc2ccc3ccccc3n2)=N\O)c1O	-9	22*	17	-24	-14	18	13	7
Nc1nc(Cl)cc(N2CCC(c3cc(-c4ccc(Cl)cc4)n[nH]3)CC2)n1	34*	22*	14	-13	54*	19	9	11
CCOC(=O)c1ccc(NS(=O)(=O)c2ccc3c(c2)n(C)c(=O)n3C)cc1	13	30*	15	-23	-14	10	4	5
CC(OC(=O)c1ccc(OCC2CCCO2)cc1)C(=O)N(C)Cc1ccccc1 (stereo not given)	-9	0	4	-6	-18	20	x	x
CC(C)N(Cc1ccccc1)C(=O)COC(=O)c1c(F)cccc1F	-6	-1	-1	6	1	11	x	x
CCOC(=O)/C(C#N)=C1/C=CN(C)C(C)=N1	1	0	1	6	-19	14	x	x
COc1ccc(NC(=O)c2ccc(C(=O)Nc3ccc(OC)cc3OC)cc2)c(OC)c1	-16	-1	1	-3	-31	22	x	x
O=C(NCCN1CCOCC1)c1ccc(Cl)c([N+](=O)[O-])c1	-5	0	0	5	-8	12	x	x
CC(=O)Nc1c(C(=O)Nc2ccc3c(c2)OCO3)oc2ccccc12	-8	-3	-1	-7	-16	21	x	x
Cn1c(=O)c2c(nc(NCc3ccco3)n2C)n(C)c1=O	-13	0	0	-2	-14	-1	x	x
COc1ccccc1C(C)NC(=O)c1ccc(NC(=O)CC2SC(N3CCCC3)=NC2=O)cc1 (stereo not given)	1	0	0	-4	-11	4	x	x
CC1CN(c2ccc([N+](=O)[O-])c(NCCOc3ccccc3)c2)CC(C)N1 (stereo not given)	-19	24*	7	-15	-2	20	4	4
Cc1ccc(C(=O)N/C(=C\c2ccc(Br)cc2)c2nc(=S)[nH][nH]2)cc1	8	3	3	-1	8	-1	x	x
O=C(Cc1ccc(Cl)cc1Cl)NCc1cccnc1	-5	0	0	-10	-20	14	x	x
CC(NCc1ccc(-c2ccccc2)cc1)C(O)c1ccccc1 (stereo not given)	5	23*	12	-6	-4	10	3	4
SMILES	CHO parental Ca	OXTR ag	V1aR counter	OXTR potentiate	OX1R antag-1	OX1R antag-2	OXTR agonist cf	V1aR counter 3x
CCN1CCN(C(=O)C2CCN(C(=O)Nc3ccccc3)CC2)CC1	0	1	0	1	-2	11	x	x
CC(=NNC(=O)COc1cccc(C)c1)c1cccnc1	-4	2	1	-3	3	0	x	x
O=c1oc2cc(O)ccc2cc1-c1nc2c(s1)CCc1ccccc1-2	50*	26*	14	-5	50*	17	160*	181*
Fc1ccc2[nH]c3c(NCc4ccccc4)ncnc3c2c1	70*	24*	7	-21	3	59*	17	13
COc1ccc(/C=C2\SC(=O)N(CCNC(=O)Cc3coc4cc(C)ccc34)C2=O)cc1OC	-32	-1	1	-11	6	54*	x	x
O=C(O)c1cccc(-n2sc3ccccc3c2=O)c1	-6	1	0	-4	-14	-7	x	x
COc1ccc(F)cc1S(=O)(=O)Nc1ccncc1	10	3	0	-11	21	5	x	x
Cc1ccc(NS(=O)(=O)c2ccc(C(=O)OCC(=O)N3CCCCC3)cc2)cc1	-5	24*	19	-10	6	5	19	14
O=C(Nc1nc(-c2nc3ccccc3s2)cs1)c1ccc(S(=O)(=O)N2CCOCC2)cc1	32*	21*	16	-15	11	67*	6	8
c1ccc(COc2ccc(OCCCNC3CCCC3)cc2)cc1	2	21*	13	-16	-18	14	13	2
CNC[C@H](Cc1ccccc1)NC[C@@H](Cc1cccc2ccccc12)NCCc1ccc(C)cc1	23	21*	7	-9	25	19	10	9
Cc1ccc(S(=O)(=O)N2CCN(c3ccnc4cc(Cl)ccc34)CC2)cc1C	37*	-1	2	-8	25	55	x	x
CC(=O)Nc1ccc(S(=O)(=O)Oc2ccc(N3C(=O)C4CCCCC4C3=O)cc2)cc1 (stereo not given)	11	24*	17	-11	5	27	14	14
O=C(CCCCCN1C(=O)c2cccc3cccc(c23)C1=O)NC1CCS(=O)(=O)C1 (stereo not given)	-22	0	0	-1	-19	60	x	x
